The record followed here is ChEMBL document CHEMBL2169874, “Design, synthesis, and pharmacological evaluation of novel hybrid compounds to treat sickle cell disease symptoms. part II: furoxan derivatives” (J Med Chem, 2012).

Structures are written as SMILES. Active and inactive are the calls of the source. The calls are words filed in the database; no cut-off is given here.

A short description of series [1]: Induction of nitrite release at 10^-4 M after 1 hr by Griess method in presence of L-cysteine. The class given is physicochemical. Particulars: 100 µM. A general note: The Griess reaction detects nitrite, a stable product of nitric oxide.
For series [2], the system named is Mus musculus. Kind of series: Antinociceptive activity in Swiss albino mouse assessed as inhibition of acetic-acid induced abdominal constriction at 100 umol/kg, po administered 1 hr prior to acetic-acid challenge measured after 10 mins relative to vehicle-treated control. The series is classed as functional. The settings on record: Abdomen. The essentials:
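Mice dosed orally at 100 μmol/kg as a suspension in 5% arabic gum in saline. 0.6% acetic acid (0.1 mL/10 g) given ip 1 h later. Starting 10 min after injection, constrictions per animal counted for 20 min. Vehicle controls received an equal volume. Expressed as % inhibition vs vehicle group; mean ± SEM, 10 animals per group; Student's t test.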

The subject of series [3] is K562. Kind of series: Upregulation of beta-soluble guanilate cyclase mRNA expression in human K562 cells at 5 and 30 uM from 24 to 96 hrs by qRT-PCR analysis relative to control. The series is classed as functional, cell-based. The essentials:
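K562 cells in DMEM with 10% FBS, penicillin/streptomycin, 37 °C, 5% CO2, seeded at 1 × 10^7 cells/100 mL. Treated at 5 or 30 μM for 24, 48, 72, 96 h. β-sGC mRNA by SYBR Green qRT-PCR, normalized to β-actin and GAPDH, vs DMSO control. Mean ± SEM, n = 5; Mann−Whitney test.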
(In general: Real-time PCR tracks product formation cycle by cycle.)

Series [4] has as its system K562. Kind of series: Upregulation of gamma-globin mRNA expression in human K562 cells at 5 uM after 24 hrs by qRT-PCR analysis relative to control. The class given is functional, cell-based. The essentials: (§1)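 K562 cells in DMEM with 10% FBS, penicillin/streptomycin, 37 °C, 5% CO2, seeded at 1 × 10^7 cells/100 mL. Treated at 5−100 μM for 24, 48, 72 or 96 h. γ-globin mRNA by SYBR Green qRT-PCR, normalized to β-actin and GAPDH, vs vehicle control (DMSO, or water for HU). Mean ± SEM, n = 5; ANOVA with Dunnett's test.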

The subject of series [5] is K562. As to the kind of experiment: Upregulation of gamma-globin mRNA expression in human K562 cells at 5 uM after 96 hrs by qRT-PCR analysis relative to control. The series is classed as functional. The essentials: as §1
The subject of series [6] is Mus musculus. As to the kind of experiment: Mutagenicity in Swiss mouse assessed as micronucleated reticulocytes in peripheral blood at 50 mg/kg, po after 30 hrs by micronucleus test. On the set-up: dose 50 mg/kg, route oral. The class given is toxicity, organism-based. The settings on record: in vivo. The procedure, abridged: (§2)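 Swiss mice of both sexes (25−30 g), 10 per group, gavaged at 25, 50 or 100 mg/kg. Negative control: 1% CMC/0.2% Tween by gavage; positive control: cyclophosphamide 50 mg/kg ip. Blood collected 30 h later, slides prestained with acridine orange. 1000 reticulocytes scored per animal for micronucleated cells; mean with SD.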

For series [7], the system named is Mus musculus. As to the kind of experiment: Mutagenicity in Swiss mouse assessed as micronucleated reticulocytes in peripheral blood at 25 mg/kg, po after 30 hrs by micronucleus test. The settings on record: in vivo. The series is classed as toxicity, organism-based. Details: dose 25 mg/kg, route oral. The essentials:
as §2

Series [8] concerns Mus musculus. As to the kind of experiment: Mutagenicity in Swiss mouse assessed as micronucleated reticulocytes in peripheral blood at 100 mg/kg, po after 30 hrs by micronucleus test. The class given is toxicity, organism-based. Details: dose 100 mg/kg, route oral. Particulars: in vivo. The procedure, abridged:
as §2

Series [9] has as its system K562. As to the kind of experiment: Upregulation of gamma-globin mRNA expression in human K562 cells at 5 uM after 24 to 96 hrs by qRT-PCR analysis relative to control. The class given is functional, cell-based. The procedure, abridged:
as §1

The test system of series [10] is K562. As to the kind of experiment: Upregulation of gamma-globin mRNA expression in human K562 cells at 100 uM after 96 hrs by qRT-PCR analysis relative to control. The series is classed as functional. The essentials:
as §1

On to `O=C(OCc1c(-c2ccccc2)no[n+]1[O-])c1ccccc1N1C(=O)c2ccccc2C1=O`, for which the Activity in [1] turned out to be 9.7%. In the series on Mus musculus [2], the inhibition entry was “inactive”.

As to `O=C(NCCOc1no[n+]([O-])c1S(=O)(=O)c1ccccc1)c1ccc(N2C(=O)c3ccccc3C2=O)cc1`, the Activity in [1] is recorded as 28.2%. Further, the inhibition result in the series on Mus musculus [2] is “inactive”.

In the case of `O=C1c2ccccc2C(=O)N1CCOc1c(S(=O)(=O)c2ccccc2)no[n+]1[O-]`, the outcome with K562 [3] was inactive. Further, the Activity was 9.5% in [1], 5.5 in the series on Mus musculus [6], 4 in the series on Mus musculus [7] and 6.7 in the series on Mus musculus [8]. The inhibition in vivo at 100 µmol/kg with Mus musculus [2] is 43%. Also, the result in the series with K562 [4] was Active. The “fold change (FC)” value in the series with K562 [5] was found to be 2.8.

For the compound `O=[N+]([O-])O[C@H]1CO[C@H]2[C@@H]1OC[C@H]2O[N+](=O)[O-]` [ISOSORBIDE DINITRATE], the Activity in series [1] stood at 11.6%.

Consider `O=C1c2ccccc2C(=O)N1c1ccc(S(=O)(=O)NCCOc2no[n+]([O-])c2S(=O)(=O)c2ccccc2)cc1`, for which the Activity in [1] was 28.1%. Moreover, in the series on Mus musculus [2], the inhibition in vivo at 100 µmol/kg amounted to 36%.

With `O=C1c2ccccc2C(=O)N1Cc1c(-c2ccccc2)no[n+]1[O-]`, in series [1], the Activity stood at 14.8%. Besides, the inhibition entry in the series on Mus musculus [2] was “inactive”.

For `NC(=O)NO` [HYDROXYUREA], in the series on K562 [9], the outcome was inactive. In the series with Mus musculus [2], the inhibition result is “inactive”. Besides, the Activity with Mus musculus [6] came out at 15; with Mus musculus [7] it was 9.9; in the series with Mus musculus [8] it was 33.7. Moreover, in the series on K562 [10], the “fold change (FC)” value came to 1.77.

Turning to `O=C(OCc1c(-c2ccccc2)no[n+]1[O-])c1cc(N2C(=O)c3ccccc3C2=O)ccc1O`, the Activity in series [1] came out at 10.6%. The inhibition entry with Mus musculus [2] is “inactive”.

Consider `O=C(OCc1c(-c2ccccc2)no[n+]1[O-])c1cccc(N2C(=O)c3ccccc3C2=O)c1`, for which the Activity in series [1] is listed as 13.2%. Moreover, the inhibition entry in the series with Mus musculus [2] is “inactive”.

`Cc1c(N(C)CS(=O)(=O)O)c(=O)n(-c2ccccc2)n1C`: the inhibition result in the series with Mus musculus [2] is “Active”.

A word on the inhibition in vivo: it is the percentage by which the read-out fell short of the control.
